According to ChEMBL document CHEMBL1139056, “3D-QSAR design of novel antiepileptic sulfamides” (2007):
Active and inactive are the calls of the source. The rule behind the calls is not given here.

How the values were obtained:
Mus musculus [1] = test: Anticonvulsant activity in ip dosed Albino mouse by MES test; format: functional
Outline: (§1)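 Albino mice of matched age and weight, 12-h light/dark cycle, free food and water. Compound given ip in 30% PEG 400 and 10% water, 0.01 ml/g body weight. MES test by NIH antiepileptic drug development program standard procedures. ED50 from groups of six mice at several doses at time of peak effect; Litchfield–Wilcoxon with 95% confidence intervals.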

Mus musculus [2] = test: Anticonvulsant activity in ip dosed Albino mouse by PTZ test; format: functional, organism-based
Outline: (§2)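 Mice of matched age and weight, 12-h light/dark cycle, food and water ad libitum. Dosing ip in 30% PEG 400 and 10% water at 0.01 ml/g body weight. PIC and PTZ seizure tests run by NIH antiepileptic drug development program standard procedures.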

Mus musculus [3] = test: Anticonvulsant activity in ip dosed Albino mouse by PIC test; format: functional, organism-based; outline: as §2
Mus musculus [4] = test: Anticonvulsant activity in ip dosed Albino mouse assessed as time of peak effect by MES test; format: functional; outline: as §1

## O=S(=O)(NC1CC1)NC1CC1
Mus musculus [1]
  Activity: inactive
Mus musculus [2]
  Activity: inactive
Mus musculus [3]
  Activity: inactive

## CCCCNS(=O)(=O)NCCCC [BUTYL(BUTYLSULFAMOYL)AMINE]
Mus musculus [1]
  ED50: 295 µmol/kg
Mus musculus [2]
  Activity: inactive
Mus musculus [4]
  Activity: 2 h
Mus musculus [3]
  Activity: inactive

## O=S(=O)(NCc1ccccc1)NCc1ccccc1 [BENZYL(BENZYLSULFAMOYL)AMINE]
Mus musculus [1]
  ED50: 238 µmol/kg
Mus musculus [2]
  Activity: inactive
Mus musculus [4]
  Activity: 2 h
Mus musculus [3]
  Activity: inactive

## O=S(=O)(N1CCOCC1)N1CCOCC1
Mus musculus [1]
  Activity: inactive
Mus musculus [2]
  Activity: inactive
Mus musculus [3]
  Activity: inactive

## O=S(=O)(NC1CCCCC1)NC1CCCCC1
Mus musculus [1]
  ED50: 151 µmol/kg
Mus musculus [2]
  Activity: inactive
Mus musculus [4]
  Activity: 0.5 h
